Reference: ChEMBL document CHEMBL2407028, “Discovery of novel oxazolidinedione derivatives as potent and selective mineralocorticoid receptor antagonists” (Bioorg Med Chem Lett, 2013)

What was measured:
[1] = Oral bioavailability in rat at 1 mg/kg; assay type: ADME, organism-based; conditions: in vivo
Procedure, shortened: (§1)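 Rats dosed at 1 mg/kg iv (n = 2) or 1 mg/kg po (n = 3), formulated at 1 mg/mL in PEG 200:water (70:30). Blood concentrations measured by LC/MS/MS after protein precipitation with acetonitrile.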

[2] = Half life in rat at 1 mg/kg, iv and 1 mg/lg, po; assay type: ADME, organism-based; design: dose 1 mg/kg, route oral; conditions: in vivo; procedure, shortened: as §1
Rattus norvegicus = test: Dose normalized AUC in rat at 1 mg/kg, po; assay type: ADME, organism-based; design: dose 1 mg/kg, route oral; conditions: in vivo; procedure, shortened: as §1
[3] = biological target: T1, Mineralocorticoid receptor (Homo sapiens, UniProt P08235); test: Antagonist activity at human mineralocorticoid receptor assessed as inhibition of binding to coactivator peptide by NH Pro assay
T1 sequence (P08235 whole entry): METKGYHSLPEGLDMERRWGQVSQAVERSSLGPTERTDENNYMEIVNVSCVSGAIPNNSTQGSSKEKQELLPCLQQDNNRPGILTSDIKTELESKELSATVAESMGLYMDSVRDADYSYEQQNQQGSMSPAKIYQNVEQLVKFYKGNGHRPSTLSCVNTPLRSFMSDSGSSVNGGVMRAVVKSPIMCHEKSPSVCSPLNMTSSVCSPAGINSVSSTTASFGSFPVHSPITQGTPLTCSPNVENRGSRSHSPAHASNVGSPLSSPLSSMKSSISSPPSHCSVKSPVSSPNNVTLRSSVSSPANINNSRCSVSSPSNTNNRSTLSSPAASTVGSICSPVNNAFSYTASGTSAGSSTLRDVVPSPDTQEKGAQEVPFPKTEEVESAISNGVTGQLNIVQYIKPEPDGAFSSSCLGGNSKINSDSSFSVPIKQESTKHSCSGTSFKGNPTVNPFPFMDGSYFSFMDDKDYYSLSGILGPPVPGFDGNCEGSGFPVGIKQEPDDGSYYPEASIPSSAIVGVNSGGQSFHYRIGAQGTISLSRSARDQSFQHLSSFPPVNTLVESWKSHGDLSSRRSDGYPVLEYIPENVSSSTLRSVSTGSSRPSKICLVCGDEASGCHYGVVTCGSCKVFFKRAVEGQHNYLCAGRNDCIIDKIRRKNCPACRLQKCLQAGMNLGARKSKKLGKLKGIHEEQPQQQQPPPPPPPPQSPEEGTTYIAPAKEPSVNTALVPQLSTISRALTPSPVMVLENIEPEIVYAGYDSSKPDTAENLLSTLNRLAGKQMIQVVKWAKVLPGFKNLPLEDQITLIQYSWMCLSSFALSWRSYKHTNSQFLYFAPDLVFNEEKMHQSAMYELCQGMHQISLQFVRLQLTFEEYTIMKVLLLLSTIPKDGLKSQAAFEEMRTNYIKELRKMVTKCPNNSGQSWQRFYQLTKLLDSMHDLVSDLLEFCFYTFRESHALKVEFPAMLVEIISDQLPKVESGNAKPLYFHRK

[4] = Cmax in rat at 1 mg/kg, iv and 1 mg/lg, po; assay type: ADME, organism-based; design: dose 1 mg/kg, route oral; conditions: in vivo; procedure, shortened: as §1
Androgen receptor = biological target: T2, Androgen receptor (Homo sapiens, UniProt P10275); test: Agonist activity at androgen receptor (unknown origin) by NH Pro assay
T2 sequence (P10275 whole entry): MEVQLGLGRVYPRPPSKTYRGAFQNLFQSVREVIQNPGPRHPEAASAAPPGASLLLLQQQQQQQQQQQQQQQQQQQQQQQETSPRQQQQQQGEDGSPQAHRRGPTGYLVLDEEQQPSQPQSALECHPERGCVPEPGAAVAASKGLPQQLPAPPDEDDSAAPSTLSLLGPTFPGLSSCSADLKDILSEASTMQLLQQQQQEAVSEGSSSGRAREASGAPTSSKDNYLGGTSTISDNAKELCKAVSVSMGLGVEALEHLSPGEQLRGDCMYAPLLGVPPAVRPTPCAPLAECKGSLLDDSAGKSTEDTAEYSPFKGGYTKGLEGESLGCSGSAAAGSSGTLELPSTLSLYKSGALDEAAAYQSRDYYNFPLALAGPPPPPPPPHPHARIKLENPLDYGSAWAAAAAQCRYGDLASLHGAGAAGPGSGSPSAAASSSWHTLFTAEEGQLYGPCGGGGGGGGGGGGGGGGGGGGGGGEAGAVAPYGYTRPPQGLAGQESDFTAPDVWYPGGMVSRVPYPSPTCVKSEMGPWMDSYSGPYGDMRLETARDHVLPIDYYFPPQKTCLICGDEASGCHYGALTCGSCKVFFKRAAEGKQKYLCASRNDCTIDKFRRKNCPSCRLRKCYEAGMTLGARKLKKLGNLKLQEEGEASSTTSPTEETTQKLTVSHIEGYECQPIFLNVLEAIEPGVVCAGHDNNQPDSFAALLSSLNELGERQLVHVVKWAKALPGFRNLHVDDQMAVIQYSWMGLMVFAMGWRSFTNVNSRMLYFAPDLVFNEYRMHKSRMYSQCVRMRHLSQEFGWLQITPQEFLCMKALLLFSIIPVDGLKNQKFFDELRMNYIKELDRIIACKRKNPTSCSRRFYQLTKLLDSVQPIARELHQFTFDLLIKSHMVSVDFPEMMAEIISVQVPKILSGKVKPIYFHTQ

Progesterone receptor = biological target: T3, Progesterone receptor (Homo sapiens, UniProt P06401); test: Agonist activity at progesterone receptor beta (unknown origin) by NH Pro assay
T3 sequence (P06401 whole entry): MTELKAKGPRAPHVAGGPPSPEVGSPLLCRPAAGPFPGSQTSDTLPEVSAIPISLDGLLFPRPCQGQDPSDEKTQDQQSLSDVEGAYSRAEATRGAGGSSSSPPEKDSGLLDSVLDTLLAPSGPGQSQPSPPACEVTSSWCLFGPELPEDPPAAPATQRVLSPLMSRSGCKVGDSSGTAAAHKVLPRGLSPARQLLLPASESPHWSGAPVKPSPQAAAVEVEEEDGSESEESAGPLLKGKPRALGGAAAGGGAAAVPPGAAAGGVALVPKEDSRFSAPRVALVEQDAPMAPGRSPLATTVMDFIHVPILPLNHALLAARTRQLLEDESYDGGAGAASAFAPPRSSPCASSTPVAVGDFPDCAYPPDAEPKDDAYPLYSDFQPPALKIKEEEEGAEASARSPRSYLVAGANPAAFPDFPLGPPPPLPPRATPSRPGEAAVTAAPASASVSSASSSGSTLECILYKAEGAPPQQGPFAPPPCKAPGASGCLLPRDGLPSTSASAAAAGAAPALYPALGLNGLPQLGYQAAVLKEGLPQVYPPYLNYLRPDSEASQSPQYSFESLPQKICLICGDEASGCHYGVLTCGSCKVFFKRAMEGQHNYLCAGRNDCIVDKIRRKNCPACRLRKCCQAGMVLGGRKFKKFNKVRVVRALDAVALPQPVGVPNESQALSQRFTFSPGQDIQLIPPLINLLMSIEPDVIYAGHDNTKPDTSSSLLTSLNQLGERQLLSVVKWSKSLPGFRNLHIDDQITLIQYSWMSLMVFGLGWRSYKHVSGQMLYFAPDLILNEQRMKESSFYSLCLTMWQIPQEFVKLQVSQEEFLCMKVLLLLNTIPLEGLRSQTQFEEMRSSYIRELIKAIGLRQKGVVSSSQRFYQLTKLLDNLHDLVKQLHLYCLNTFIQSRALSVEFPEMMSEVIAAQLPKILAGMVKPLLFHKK

bioavailability [1] [%]	half-life [2] [h]	AUC/dose (Rattus norvegicus) [µM·kg·h/mg]	IC50 [3] [µM]	Cmax [4] [nM]	EC50 (Androgen receptor) [µM]	EC50 (Progesterone receptor) [µM]	Compound
63	2.3	0.24	0.18	120	> 20	> 20	C[C@H](c1ccc(F)cc1)N1C(=O)O[C@](Cc2ccc(F)cc2)(C(=O)NCc2ccc(Cl)c(Cl)c2)C1=O
28	2.5	0.24	0.033	98	> 20	> 20	COc1cc(CNC(=O)[C@@]2(Cc3ccccc3)OC(=O)N([C@@H]3CCc4ccccc43)C2=O)cc(OC)c1
